According to the EternaBench riboswitch data:

System: MS2 coat protein
Assay: apparent Kd, MS2 coat protein; higher = weaker binding; RNA-MaP array; FMN 200 µM where present
In short: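 Each design was made on Illumina sequencing-chip clusters by stalled E. coli RNA polymerase and titrated with SNAP-549-labelled MS2 coat protein from 0.7 or 1.5 nM, doubling to 3 µM, in the absence and then the presence of constant ligand. The buffer was 100 mM Tris-HCl pH 7.5, 80 mM KCl, 4 mM MgCl2, BSA, DTT, yeast tRNA and Tween-20. The apparent Kd is the median of filtered per-cluster fits of binding curves, with green signal normalised to red-channel RNA signal and control-cluster median Fmax.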

[1] = designed as: OFF switch for flavin mononucleotide, no ligand
[2] = ligand present: flavin mononucleotide, designed as: OFF switch for flavin mononucleotide
[3] = designed as: ON switch for flavin mononucleotide, no ligand
[4] = ligand present: flavin mononucleotide, designed as: ON switch for flavin mononucleotide

Sequence | apparent Kd [1] [µM] | apparent Kd [2] [µM] | apparent Kd [3] [µM] | apparent Kd [4] [µM]
UGAGAUGUAGUAGGAUAUCAGGUUACAUGAGGAUCACCCAUGUUAGAUUGGUGGAUAGAUGUUGAUGAGAAGGACUUUUGAGUG | 0.0667 | 0.116 |  | 
UGAUAGGACAGAGGAUAUACGGAUAGGAUCUACUAUCAAACAAGUCCUACAUGAGGAUCACCCAUGUAGAAGGCUGUCCUAUCU | 0.0161 | 0.0222 |  | 
AGCGACCAAGGAUAUACAUGAGGAUCACCCAUGUCGGCGACCUUCCUGGGAUUUCUUAGUAGAAGGUGGUCAAU | 0.0427 | 0.0869 |  | 
CUAGUUGUCGCAGGAUAUGCCCGCUGGUUGGAGGCAGAAGGGUGACACCAAAUAUUAUACAUGAGGAUCACCCAUGUCGCCAGC |  |  | 0.0214 | 0.0206
UUAUCUCAUGAGAAGGACAUGAGGAUCACCCAUGUAGGAUAUCAUGGGUCAGAGGAAUUGAAUCUUCGGAUUCAAUUACUCUUC |  |  | 0.072 | 0.0122
AAGUAGAUCCGAGGAUAUACAAUCUGGAAUCGGUACAUGAGGAUCACCCAUGUAGAAGGCGGAUCUACAGGUACUAAAGUACCA | 0.00788 | 0.0388 |  | 
AUUGUAGUUGUGAGGAUAUCGUAGAUUUAUUGAAACGAGAAGGCACAUGAGGAUCACCCAUGUAAGUUGUAGGU | 0.0712 | 0.267 |  | 
AUGCAGCCACCACAGGAUAUACGUGGAUCGACAUGAGGAUCACCCAUGUAUAUCCUAAUAAUUGCGUAGAAGGGUGGUCGGCUGG |  |  | 0.555 | 0.0818
CUGUUGGGCUCAGGAUAUCGGGUUUAACAUGAGGAUCACCCAUGUCGUCUGCGAAAGCAGAAUCACGAGAAGGGAGACCAGCGA |  |  | 0.0134 | 0.00753
AUCAGCUCGUCAGGAUAUACGUCUCUGCGUCAGCAGUGUGGUAAGAUCACAUGAGGAUCACCCAUGUAGAAGGGACGAGCUGAU | 0.0428 | 0.691 |  | 
AGAUAACACCAGAAGGACAUGAGGAUCACCCAUGUAGGAUAUGGGCAUCACUCGAGAAAGAAACGACCAAAUGGACACGCGGUC |  |  | 0.0801 | 0.00946
UGAUCGAGAGAUCUUAGAUUCUGGUAGGAUAUACAUAAAAUGCGCUUUACAUGAGGAUCACCCAUGUAGAAGGACUAGAGUCUA | 0.00754 | 0.0098 |  | 
ACUAUACGAGGAUAUACUGACGGGCCUCAGGCAUACAUCAAACAUGAGGAUCACCCAUGUAGAAGGCGUAUACU | 0.0794 | 0.0292 |  | 
GCACGGCAUGUAGGAUAUCGAGCGCCGGGCGCUCGAGAAGGACAUGAGGAUCACCCAUGUAGUCUCAGUGAGAGACUGCUGUGC | 0.0183 | 0.0362 |  | 
UUACCUCAUGAGAAGGACAUGAGGAUCACCCAUGUAGGAUAUCGUGGGACACUGGUAUUGAAUCUUCGGAUUCAAUACCUGUGU |  |  | 0.465 | 0.029
UGGAUCAUCGGAGGAUAUCAUGUAAAUACAUGAGGAUCACCCAUGUCGUACGAGAGUACGGAGAUUGAGAAGGCCGAUGAUCCU |  |  | 0.0246 | 0.0154
AAAUUUAACGAAGGAUAUGCUUACAUGAGGAUCACCCAUGUGUGCCUUGUGAUGCUGAUUAGGUUGCAGAAGGUCGUAUACAUA | 0.135 | 0.174 |  | 
UAAUAAUAAUAAUAGCAGAAUUACAUGAGGAUCACCCAUGUAUAGGAUAUCGUCAGGAAUACUGACGAGAAGGAUACAAACUGC | 0.0176 | 0.0219 |  | 

Sequence | apparent Kd [1] [µM] | apparent Kd [2] [µM] | apparent Kd [3] [µM] | apparent Kd [4] [µM]
UAUAUGUCAGGAUAUUGAUUGGGAUGGAAUUUAGUUUUGGUUAAGAAGGGACAUGAGGAUCACCCAUGUUCCUC | 0.0171 | 0.0184 |  | 
UGGUACUAGGGAGGAUAUGGCAAGAUACAUGAGGAUCACCCAUGUUUAAGAAUGCCGAGAGGCAACUAGAAGGCCCUAGUACCU |  |  | 0.00775 | 0.0047
UACCACCGCACGGACACGCCGAGUCAGGAUAUACAUGAGGAUCACCCAUGUGAAGGCCGGCUCGUGUAGAAGGGACAGGCGUUG | 0.00543 | 0.00672 |  | 
CAGGAUAGAGGAUAUACAUAGAUACAGAUUCAUGUGAUCCUACAUGAGGAUCACCCAUGUAGAAGGCUAUCCUG | 0.315 | 0.0395 |  | 
AUGAGAGCAGGAUAUGCAGGUGUGCCGGAAGAAAGAAGAGGACAUGAGGAUCACCCAUGUAGAAGGGCUAACCC | 0.0411 | 0.0198 |  | 
AUCAUGCUCAAGAAGGACAUGAGGAUCACCCAUGUAGGAUAUUGGGCGGUCACCUCUAGCUUGUGUGUAUCUGAAUACUCCAGG |  |  | 0.0211 | 0.00717
AUUAGUAUCUAGGAUAUCUAGUACAUAGUAUCUAGAGAAGGAGAUACAUGAGGAUCACCCAUGUUCUGUGUUCU | 0.0272 | 0.0645 |  | 
GUGCGGAACCUAGGAUAUCCGACAUGGACAGGUGGUAAGUCUCCCACAUGAGGAUCACCCAUGUAGGAGAAGGAGGAUCACGGG | 0.00684 | 0.00739 |  | 
UAUUAAUACAUAUACAUGAGGAUCACCCAUGUCAAAAGACAUGAGGAUAUGGAUCCUAAUUGGAUCCAGAAGGCAUGAAUAAUU |  |  | 0.347 | 0.0176
AUCUUGUCAGGAUAUCUGACAAGUGACGAAAGUCACAGUUCAGAGAAGGUACAUGAGGAUCACCCAUGUAGAAC | 0.0194 | 0.0192 |  | 
UUUAUUUUUAGAGGAUAUAUUGUGUGUGAGAGAAUAGAAGGCUAAACAUGAGACACACACAUGAGGAUCACCCAUGUUAUGUUU |  |  | 0.0626 | 0.052
AAGACUAGAGGAUAUACAUGAGGAUCACCCAUGUAACUGUCAGGUGACUGACGGAAAUGUAGAAGGCUAGUCAA | 0.0162 | 0.0379 |  | 
CAGCGCUGUCGAGAGGAUAUGCAGUGAUGGACAUGAGGAUCACCCAUGUUAGCGAUAGCAUUACGGUAGAAGGCUCUACAGCUGC |  |  | 0.018 | 0.0151
AGGCGAGUAGGAUAUGCGUAUUUACAGGAAAGCUGGAUGGUACAUGAGGAUCACCCAUGUAGAAGGGCUCUGAA | 0.0212 | 0.0194 |  | 
UAGAAGUCAGGAUAUGCAUGGCGGGACUUGCGUCGUGGCGUGCAGAAGGGACAUGAGGAUCACCCAUGUAAAGG | 0.159 | 0.265 |  | 
UAUCGGAGCAGAGGAUAUUACAUGAGGAUCACCCAUGUAUGAACCAAUAGCUGGAAACAGCAAUGUAAGAAGGCUGCUCCGACA | 0.0119 | 0.163 |  | 
CGUAGGAUCCAGAAGGCAUGAACAUGAGGAUCACCCAUGUGAAAAGACAUGAGGAUAUGGAUCCUACGAAAAGUGCGAAAGCAC |  |  | 0.00553 | 0.00547
AACAGUACAGGAUAUACAUGAGGAUCACCCAUGUGAGAAUUAAGUGGCGUACCACUAAGUAGAAGGGUACUGGA | 0.0517 | 0.151 |  | 
